From ChEMBL document CHEMBL4196006, “Aryl thiosemicarbazones for the treatment of trypanosomatidic infections” (Eur J Med Chem, 2018)
Active and inactive are the calls of the source. No cut-off for these calls is given here.

Assays:
[1] = Cytotoxicity against human 786-O cells assessed as inhibition of mitochondrial viability at 10 uM after 6 hrs by CMXRos staining based assay relative to control; format: cell-based, 786-0; conditions: read-out: INH
Outline: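 Mitochondrial toxicity monitored by MitoTracker Red CMXRos uptake and high-content imaging; compound at 10 μM, triplicate.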

Trypanosoma brucei [2] = test: Potentiation of methotrexate-induced antitrypanosomal activity against Trypanosoma brucei Lister 427 bloodstream form assessed as dose reduction index for methotrexate at EC50 after 72 hrs by resazurin dye-based assay; format: functional
Trypanosoma cruzi [3] = test: Antitrypanosomal activity against Trypanosoma cruzi amastigote form infected in human U2OS cells assessed as parasite growth inhibition after 72 hrs; format: functional, organism-based
Outline: (§1)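 U2OS monolayers grown for 24 h, then infected with tissue-derived trypomastigotes of T. cruzi Y strain. Compounds were added 24 h after infection at 50 μM (single-point) or in dose-response, with 72 h exposure. Plates were fixed, stained and analysed by high-content imaging; activity was normalized to infected and non-infected controls. Means of at least two experiments; benznidazole as reference.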

Trypanosoma brucei [4] = test: Potentiation of methotrexate-induced antitrypanosomal activity against Trypanosoma brucei Lister 427 bloodstream form at 10 uM after 72 hrs by resazurin dye-based assay relative to control; format: functional
Trypanosoma brucei [5] = test: Antitrypanosomal activity against Trypanosoma brucei Lister 427 bloodstream form at 10 uM after 72 hrs by resazurin dye-based assay relative to control; format: functional
[6] = molecular target: T1, Pteridine reductase, putative (Trypanosoma brucei) (UniProt Q581W1); test: Inhibition of Trypanosoma brucei PTR1 at 50 uM using H2B as substrate in presence of NADPH by photometric analysis relative to control
T1 sequence (whole entry): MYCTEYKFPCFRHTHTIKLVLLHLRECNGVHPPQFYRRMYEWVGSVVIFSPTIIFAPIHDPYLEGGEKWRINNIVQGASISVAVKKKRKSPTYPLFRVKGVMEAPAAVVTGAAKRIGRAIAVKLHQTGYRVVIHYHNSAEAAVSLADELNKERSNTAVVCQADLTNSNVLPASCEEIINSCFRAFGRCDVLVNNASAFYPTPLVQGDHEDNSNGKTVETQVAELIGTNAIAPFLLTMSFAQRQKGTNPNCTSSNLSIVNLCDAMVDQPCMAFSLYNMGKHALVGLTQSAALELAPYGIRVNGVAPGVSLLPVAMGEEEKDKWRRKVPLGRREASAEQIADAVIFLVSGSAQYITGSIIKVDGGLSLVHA

[7] = Cytotoxicity against human THP1 cells assessed as viable cells at 100 uM after 72 hrs by MTT assay relative to control; format: cell-based, THP-1; conditions: read-out: Activity
Outline: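 THP-1-derived macrophages exposed to compounds for 72 h, tested at 100 μM or in dose-response; viability read by MTT colorimetric assay.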

hERG (KCNH2) = hERG (KCNH2) (Homo sapiens, UniProt Q12809); test: Inhibition of human ERG at 10 uM incubated for 2 hrs by fluorescence polarisation assay relative to control
hERG (KCNH2), sequence (Q12809 whole entry): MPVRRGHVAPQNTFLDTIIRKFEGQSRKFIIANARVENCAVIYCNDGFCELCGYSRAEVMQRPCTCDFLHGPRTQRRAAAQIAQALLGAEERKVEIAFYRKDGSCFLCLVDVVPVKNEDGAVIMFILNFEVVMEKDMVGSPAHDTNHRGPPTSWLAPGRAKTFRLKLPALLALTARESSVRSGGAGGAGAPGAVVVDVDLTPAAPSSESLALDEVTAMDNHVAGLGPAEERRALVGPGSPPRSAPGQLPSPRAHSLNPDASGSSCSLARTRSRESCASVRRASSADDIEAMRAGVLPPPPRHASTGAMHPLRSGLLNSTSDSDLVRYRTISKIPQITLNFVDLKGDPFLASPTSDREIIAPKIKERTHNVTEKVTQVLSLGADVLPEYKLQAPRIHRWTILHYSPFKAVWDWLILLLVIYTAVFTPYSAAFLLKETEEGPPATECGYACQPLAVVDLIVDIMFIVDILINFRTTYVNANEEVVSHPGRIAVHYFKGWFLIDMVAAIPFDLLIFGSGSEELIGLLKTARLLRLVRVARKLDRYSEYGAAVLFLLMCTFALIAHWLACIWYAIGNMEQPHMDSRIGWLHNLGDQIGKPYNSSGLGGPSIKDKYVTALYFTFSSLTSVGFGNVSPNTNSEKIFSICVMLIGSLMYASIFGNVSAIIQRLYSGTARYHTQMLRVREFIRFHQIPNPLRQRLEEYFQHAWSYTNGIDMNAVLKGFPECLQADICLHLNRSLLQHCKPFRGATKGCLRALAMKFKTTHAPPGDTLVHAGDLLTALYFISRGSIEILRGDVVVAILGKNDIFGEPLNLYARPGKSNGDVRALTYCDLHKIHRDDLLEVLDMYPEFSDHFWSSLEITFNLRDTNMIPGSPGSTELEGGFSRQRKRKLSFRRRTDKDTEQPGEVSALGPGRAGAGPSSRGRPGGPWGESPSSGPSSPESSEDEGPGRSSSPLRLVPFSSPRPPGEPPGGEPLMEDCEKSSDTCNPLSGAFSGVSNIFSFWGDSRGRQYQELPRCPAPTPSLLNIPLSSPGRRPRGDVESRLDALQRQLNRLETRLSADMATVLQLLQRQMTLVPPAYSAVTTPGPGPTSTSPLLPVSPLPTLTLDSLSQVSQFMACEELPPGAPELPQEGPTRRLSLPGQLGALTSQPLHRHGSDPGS

Trypanosoma brucei [8] = test: Potentiation of methotrexate-induced antitrypanosomal activity against Trypanosoma brucei Lister 427 bloodstream form assessed as dose reduction index for compound at EC50 after 72 hrs by resazurin dye-based assay; format: functional
CYP2C19 = CYP2C19 (Homo sapiens, UniProt P33261); test: Inhibition of human microsomal CYP2C19 expressed in baculovirus infected BTI-TN-5B1-4 cells at 10 uM incubated for 30 mins by luciferase assay relative to control; format: ADME
CYP2C19, sequence (P33261 whole entry): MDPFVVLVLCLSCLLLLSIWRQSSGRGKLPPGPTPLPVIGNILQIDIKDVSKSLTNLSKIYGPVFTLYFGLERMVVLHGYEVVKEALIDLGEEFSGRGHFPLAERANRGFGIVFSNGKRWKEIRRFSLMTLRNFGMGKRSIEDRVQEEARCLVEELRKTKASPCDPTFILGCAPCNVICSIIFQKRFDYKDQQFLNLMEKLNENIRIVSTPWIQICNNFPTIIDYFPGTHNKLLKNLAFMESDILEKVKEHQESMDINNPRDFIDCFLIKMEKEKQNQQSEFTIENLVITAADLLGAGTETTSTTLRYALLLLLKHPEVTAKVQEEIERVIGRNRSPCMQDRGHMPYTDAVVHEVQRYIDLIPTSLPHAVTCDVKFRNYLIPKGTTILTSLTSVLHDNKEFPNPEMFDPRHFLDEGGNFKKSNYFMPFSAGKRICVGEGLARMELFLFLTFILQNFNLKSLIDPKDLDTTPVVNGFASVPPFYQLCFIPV
Outline: (§2)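 CYP1A2, 2C9, 2C19, 2D6 and 3A4 in microsomes from baculovirus-infected insect cells, each with a P450-Glo luminogenic substrate. Inhibition read as loss of light; single-point at 10 μM, triplicate.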

CYP2C9 = CYP2C9 (Homo sapiens, UniProt P11712); test: Inhibition of human microsomal CYP2C9 expressed in baculovirus infected BTI-TN-5B1-4 cells at 10 uM incubated for 30 mins by luciferase assay relative to control; format: ADME; outline: as §2
CYP2C9, sequence (P11712 whole entry): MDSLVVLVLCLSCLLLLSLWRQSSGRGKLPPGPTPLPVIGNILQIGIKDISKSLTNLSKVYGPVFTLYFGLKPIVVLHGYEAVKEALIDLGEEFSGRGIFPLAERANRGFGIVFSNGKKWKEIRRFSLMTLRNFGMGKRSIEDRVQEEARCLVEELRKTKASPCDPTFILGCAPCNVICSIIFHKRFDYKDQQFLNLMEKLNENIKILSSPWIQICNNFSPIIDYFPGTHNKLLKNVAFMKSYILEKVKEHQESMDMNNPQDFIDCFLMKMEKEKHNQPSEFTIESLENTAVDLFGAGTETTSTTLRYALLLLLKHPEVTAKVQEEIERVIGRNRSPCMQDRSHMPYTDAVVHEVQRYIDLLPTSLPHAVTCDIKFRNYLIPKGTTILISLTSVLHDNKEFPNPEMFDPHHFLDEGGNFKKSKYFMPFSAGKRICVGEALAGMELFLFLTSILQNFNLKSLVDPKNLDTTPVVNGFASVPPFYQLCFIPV

[9] = Cytotoxicity against human U2OS cells assessed as viable cells at 50 uM after 72 hrs by MTT assay relative to control; format: cell-based; conditions: read-out: Activity
CYP1A2 = molecular target: T2, CYP1A2 (Homo sapiens, UniProt P05177); test: Inhibition of human microsomal CYP1A2 expressed in baculovirus infected BTI-TN-5B1-4 cells at 10 uM incubated for 30 mins by luciferase assay relative to control; format: ADME; outline: as §2
T2 sequence (P05177 whole entry): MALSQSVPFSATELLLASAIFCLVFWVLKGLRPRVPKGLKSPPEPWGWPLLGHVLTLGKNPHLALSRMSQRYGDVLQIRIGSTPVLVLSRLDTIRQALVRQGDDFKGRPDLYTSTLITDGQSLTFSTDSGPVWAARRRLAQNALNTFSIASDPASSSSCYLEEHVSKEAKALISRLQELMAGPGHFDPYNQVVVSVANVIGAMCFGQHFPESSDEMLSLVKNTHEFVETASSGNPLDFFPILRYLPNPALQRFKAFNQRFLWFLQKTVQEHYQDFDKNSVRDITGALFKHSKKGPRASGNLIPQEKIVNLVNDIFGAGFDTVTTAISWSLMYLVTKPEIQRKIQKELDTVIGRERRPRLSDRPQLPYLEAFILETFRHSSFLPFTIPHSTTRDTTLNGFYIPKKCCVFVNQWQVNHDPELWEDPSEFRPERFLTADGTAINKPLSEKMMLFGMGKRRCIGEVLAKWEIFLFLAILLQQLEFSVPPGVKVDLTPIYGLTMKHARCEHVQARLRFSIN

CYP2D6 = CYP2D6 (Homo sapiens, UniProt P10635); test: Inhibition of human microsomal CYP2D6 expressed in baculovirus infected BTI-TN-5B1-4 cells at 10 uM incubated for 30 mins by luciferase assay relative to control; format: ADME; outline: as §2
CYP2D6, sequence (P10635 whole entry): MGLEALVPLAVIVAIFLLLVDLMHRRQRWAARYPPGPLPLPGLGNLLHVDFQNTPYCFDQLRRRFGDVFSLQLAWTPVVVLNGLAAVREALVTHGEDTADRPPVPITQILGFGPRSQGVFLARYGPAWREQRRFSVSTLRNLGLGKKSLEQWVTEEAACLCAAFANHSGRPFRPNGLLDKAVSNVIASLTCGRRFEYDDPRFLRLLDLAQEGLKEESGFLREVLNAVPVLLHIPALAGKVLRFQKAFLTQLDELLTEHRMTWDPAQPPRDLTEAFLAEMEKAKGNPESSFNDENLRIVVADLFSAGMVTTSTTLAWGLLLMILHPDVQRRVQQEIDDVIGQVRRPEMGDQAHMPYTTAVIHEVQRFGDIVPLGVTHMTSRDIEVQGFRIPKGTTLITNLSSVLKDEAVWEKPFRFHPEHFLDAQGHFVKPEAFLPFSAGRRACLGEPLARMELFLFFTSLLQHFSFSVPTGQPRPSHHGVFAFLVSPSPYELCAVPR

Aurora kinase B = Aurora kinase B (Homo sapiens, UniProt Q96GD4); test: Inhibition of recombinant full-length human aurora B kinase expressed in baculovirus system at 10 uM using MBP as substrate incubated for 45 mins by ADP-glo kinase assay; conditions: probe MBP
Aurora kinase B, sequence (Q96GD4 whole entry): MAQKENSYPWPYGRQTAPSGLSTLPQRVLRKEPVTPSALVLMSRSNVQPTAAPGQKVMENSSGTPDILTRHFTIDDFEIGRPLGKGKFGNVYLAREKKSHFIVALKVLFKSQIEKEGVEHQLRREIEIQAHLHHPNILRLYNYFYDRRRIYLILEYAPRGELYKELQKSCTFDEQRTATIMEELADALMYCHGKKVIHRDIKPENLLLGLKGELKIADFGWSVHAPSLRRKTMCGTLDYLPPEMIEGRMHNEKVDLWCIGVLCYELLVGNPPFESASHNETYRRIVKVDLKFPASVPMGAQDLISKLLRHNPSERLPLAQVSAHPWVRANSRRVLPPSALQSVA
Outline: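 Aurora B activity measured as ADP formation via coupled luciferase ADP-Glo luminescence; single-point at 10 μM, triplicate.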

Leishmania infantum = test: Antileishmanial activity against Leishmania infantum amastigote form assessed as parasite growth inhibition at 50 uM after 72 hrs by steady-Glo reagent based assay relative to control; format: functional
Outline: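 Intramacrophage L. infantum amastigotes in THP-1-derived macrophages, tested at 50 μM or in dose-response. Plates held 72 h at 37 °C, 5% CO2. Medium was replaced by PBS, macrophages lysed, and parasites read by Steady-Glo luminescence. High-content imaging gave host cell number, infection ratio (infected/total cells) and parasites per infected cell. Values are means of at least two independent experiments.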

Trypanosoma cruzi [10] = test: Antitrypanosomal activity against Trypanosoma cruzi amastigote form infected in human U2OS cells assessed as parasite growth inhibition at 50 uM after 72 hrs relative to control; format: functional; conditions: read-out: GI; outline: as §1

| Structure (SMILES) | cytotoxicity at 6 h, 10 µM [1] [%] | Activity (Trypanosoma brucei [2]) | EC50 (Trypanosoma cruzi [3]) [µM] | Activity (Trypanosoma brucei [4]) [%] | Activity (Trypanosoma brucei [5]) [%] | inhibition [6] [%] | viability at 72 h, 100 µM [7] [%] | inhibition at 2 h, 10 µM (hERG (KCNH2)) [%] | Activity_index (Trypanosoma brucei [8]) | inhibition at 0.5 h, 10 µM (CYP2C19) [%] | inhibition at 0.5 h, 10 µM (CYP2C9) [%] | viability at 72 h, 50 µM [9] [%] | inhibition at 0.5 h, 10 µM (CYP1A2) [%] | inhibition at 0.5 h, 10 µM (CYP2D6) [%] | inhibition at 0.75 h, 10 µM (Aurora kinase B) [%] | inhibition of growth at 50 µM (Leishmania infantum; read-out: GI) [%] | inhibition of growth at 50 µM (Trypanosoma cruzi [10]) [%] | growth inhibition (GI) (Leishmania infantum) |
| --- | --- | --- | --- | --- | --- | --- | --- | --- | --- | --- | --- | --- | --- | --- | --- | --- | --- | --- |
| NC(=S)N/N=C/c1ccc(OCc2ccc(Cl)c(Cl)c2)cc1 | 23.4 | 6.56 | 1.31 | 99.67 | 99.83 | 0.36 | 38.8 | 2.4 | 3.84 | 10.4 | 18.9 | 65.5 | 26.8 | 39.3 | -6.24 | 80.5 | 80.5 | – |
| COc1ccc(-c2cccc(/C=N/NC(N)=S)c2)cc1OC | -13.1 | 6.36 | 29.5 | 99.67 | 98.83 | 3.09 | 40.9 | 22.4 | 7.94 | 22.2 | 56.8 | 26.7 | 64.7 | 29.2 | -2.55 | – | 82.4 | inactive |
